Hits are enriched below; roughly 5% of the tested compounds scored in any of these assays.
UPR XBP1 act = adaptive UPR (XBP1) activation. CHO-XBP1 luciferase reporter, IRE1-XBP1 UPR activation, luminescence; percent of tunicamycin response, DMSO as zero. activation, % at 20 µM. actives 0.33% (n = 330,000). AID 463104;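 active = versus positive control, 20 µM dose yields 30% or more activation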
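Material – CHO cell line with stable XBP1 luciferase reporter · Buffer or medium – F12 plus 10% FBS · Compound – single point, 20 µM final compound, 1% DMSO · Schedule – 16-18 h cell attachment at 37 °C, then 6 h compound exposure · Signal – Steady-Glo luminescence read · Benchmarks – high control tunicamycin 10 µg/mL final, low control DMSO vehicle only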
Mdm2 MdmX PPI = inhibitors of human Mdm2/MdmX interaction | O15151+Q00987 | SaOS-2 split-luciferase Mdm2/MdmX complementation, luminescence | inhibition, % at 8 µM | actives 3% (n = 330,000) | AID 485346;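 active = inhibition of at least 50% at 8 µM in the primary screen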
Target sequence (O15151 whole entry, looked up): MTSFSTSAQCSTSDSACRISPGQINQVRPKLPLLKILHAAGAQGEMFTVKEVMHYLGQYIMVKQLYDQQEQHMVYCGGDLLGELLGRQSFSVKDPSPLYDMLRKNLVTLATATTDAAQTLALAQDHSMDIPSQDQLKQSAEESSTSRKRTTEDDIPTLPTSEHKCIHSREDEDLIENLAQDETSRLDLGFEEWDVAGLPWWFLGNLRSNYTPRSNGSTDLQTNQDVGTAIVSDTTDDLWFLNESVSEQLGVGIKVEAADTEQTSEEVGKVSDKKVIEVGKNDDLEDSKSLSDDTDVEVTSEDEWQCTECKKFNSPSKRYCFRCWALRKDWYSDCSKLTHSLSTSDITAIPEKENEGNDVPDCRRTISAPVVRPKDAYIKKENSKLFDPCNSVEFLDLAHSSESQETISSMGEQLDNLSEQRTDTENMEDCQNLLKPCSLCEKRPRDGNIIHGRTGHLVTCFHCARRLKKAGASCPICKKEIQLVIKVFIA
Target sequence (Q00987 whole entry, looked up): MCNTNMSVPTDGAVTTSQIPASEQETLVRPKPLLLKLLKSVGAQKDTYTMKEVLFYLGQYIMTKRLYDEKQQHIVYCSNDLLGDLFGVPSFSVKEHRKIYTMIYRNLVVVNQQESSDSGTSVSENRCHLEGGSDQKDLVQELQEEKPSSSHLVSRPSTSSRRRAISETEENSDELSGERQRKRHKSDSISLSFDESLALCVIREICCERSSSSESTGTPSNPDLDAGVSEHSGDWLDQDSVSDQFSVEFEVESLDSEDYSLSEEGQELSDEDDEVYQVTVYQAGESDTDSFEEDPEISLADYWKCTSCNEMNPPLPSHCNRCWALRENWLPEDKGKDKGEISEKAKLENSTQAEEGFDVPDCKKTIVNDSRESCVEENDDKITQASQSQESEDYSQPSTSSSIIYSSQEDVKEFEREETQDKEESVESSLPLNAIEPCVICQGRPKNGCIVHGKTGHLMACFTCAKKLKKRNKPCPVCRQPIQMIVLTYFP
UPR CHOP act = apoptotic UPR (CHOP) activation | CHO-CHOP luciferase reporter, luminescence; percent of tunicamycin response over DMSO baseline | activation, % at 10 µM | actives 0.34% (n = 330,000) | AID 449763;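 active = at 10 µM dose, activation of 40% or more, normalized to positive control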
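Material: CHO-CHOP cells, stable luciferase reporter of PERK-eIF2a-CHOP signalling; quantity: 500 reporter cells seeded per well; buffer or medium: F12 medium containing 10% fetal bovine serum; compound: one dose, 10 µM in 0.5% DMSO; incubation: 6 h compound treatment, 37 °C; measured by: Steady-Glo luciferase luminescence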
CSC inhib = cancer stem cell inhibition. cancer stem cell-like cells viability, luminescence. inhibition, % at 7.5 µM. actives 1.1% (n = 300,000). AID 2717; in the data active = inhibition above about 75%; inconclusive = no clear call, values can overlap the other calls; tested in HMLE shEcad cells
Beta cell apopt = beta cell apoptosis inhibition; INS-1E cytokine-induced death, ATP luminescence, 48 h; percent of positive-control rescue, neutral wells zero; protection from apoptosis, % (test concentration not listed); actives 0.8% (n = 300,000);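 active = Every replicate reaches about 75%, or at least half do and their mean reaches it too, limit read from the data; inconclusive = At least half of replicates reach the limit but their mean does not; inactive = Under half of replicates reach the limit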;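 also: higher means more ATP so stronger rescue from cytokine killing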
T cruzi repl = blocks replication of Trypanosoma cruzi. T. cruzi beta-gal in NIH3T3, luminescence, 90 h. inhibition, % (concentration not given with the values). actives 1.4% (n = 300,000);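 active = mean inhibition across valid replicates above about 55%, limit read from the data; inconclusive = mean below that limit but half or more replicates reach it; inactive = mean below it, under half of replicates reach it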;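 also: signal also drops with host cell toxicity which is not excluded here; higher percent means less beta-gal luminescence so fewer parasites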
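System: mouse NIH/3T3 fibroblasts infected with β-gal-expressing T. cruzi Tulahuen C4 / Input: NIH/3T3 cells, 5,000 per well / Buffer or medium: Low-serum DMEM with 2% FBS / Probe or stimulus: 5000 reporter trypomastigotes per well / Schedule: ≥90 h infection period, 3 h prior cell attachment / Measured by: GalScreen luminescence, 60 min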
Mdm2-MdmX conf = human Mdm2/MdmX binding inhibition, confirmed; shares compounds with Mdm2 MdmX PPI; AID 489028; actives 55% (n = 10,000); inhibition, % at 8 µM; luminescent assay; in the data active = inhibition above about 40%
FLuc counter = full-length luciferase inhibition in Mdm2/MdmX counter-screen; shares compounds with Mdm2 MdmX PPI; SaOS-2 full-length luciferase counterscreen, luminescence; inhibition, % at 8 µM; actives 77% (n = 6,200); AID 504607;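 active = mean inhibition at 8 µM reaching about 37%, which flags the compound as non-specific, limit read from the data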;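 also: p53-null SaOS-2 cells with luciferase driven by a doxycycline-inducible promoter; compound on cells about two nights before reading with doxycycline added after day one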
Hits are given with their value; - = inactive; ? = inconclusive; . = no result shown.

SMILES | UPR XBP1 act | Mdm2 MdmX PPI | UPR CHOP act | CSC inhib | Beta cell apopt | T cruzi repl | Mdm2-MdmX conf | FLuc counter
c1ccc(OCCOCCN2CCc3ccccc3C2)cc1 | - | - | - | - | - | ? | . | .
CC(Oc1ccc2c3c(c(=O)oc2c1)CCCC3)C(=O)NCC(O)c1ccccc1 (stereo not drawn) | - | - | - | - | - | - | . | .
CCCCCn1c2c(c(=N)c3ccccc31)CCC2 | - | 60 | - | - | - | 59 | - | .
O=C(CSc1ncnc2c1oc1ccccc12)Nc1ccccc1C(F)(F)F | - | - | - | - | . | - | . | .
O=C1/C(=C/c2cccc(Br)c2)SC(=S)N1CCC(=O)N(CCO)c1ccccc1 | - | 51.9 | - | - | - | - | - | .
O=C(COC(=O)c1ccc(Br)cc1)NCc1ccccc1 | - | - | - | - | - | - | . | .
O=C1/C(=C/c2ccc([N+](=O)[O-])cc2)C=C(c2ccccc2)N1c1ccc(O)cc1 | - | 61.4 | - | . | - | - | 57.9 | 52.1
CCN(CC)CCN(C(=O)/C=C/c1cccs1)c1nc2ccc(F)cc2s1 | - | 52.1 | - | - | - | - | - | .
CCCCN(Cc1ccco1)C(=O)c1cc2c(=O)[nH]c3ccc(C)cc3c2s1 | - | 84 | - | - | - | - | - | -
CC(C)c1ccc(NC(=O)[C@H](Cc2c[nH]c3ccccc23)NC(=O)[C@@H]2Cc3ccccc3CN2)cc1 | - | 96.4 | - | - | - | - | 78.8 | -
Cc1cc(=O)oc2cc(OCC(=O)N3c4ccccc4CC3C)ccc12 (stereo not drawn) | - | 50.6 | - | . | - | - | 62.0 | 46.3
COC(=O)c1ccc(NC(CC(C)C)C(=O)OC)c([N+](=O)[O-])c1 (stereo not drawn) | - | - | - | - | - | - | . | .
O=C(CN1CCOCC1)Nc1nc(-c2ccc(Cl)cc2)cs1 | - | - | - | . | . | - | . | .
CCCCn1c(N)c(N(CCOC)C(=O)c2ccc(S(=O)(=O)N3CCCCCC3)cc2)c(=O)[nH]c1=O | - | - | - | - | - | - | . | .
CCOC(=O)CN1C(=O)N[C@@H](c2ccccc2)[C@H](C(C)=O)[C@H]1C | - | - | - | - | - | - | . | .
C=CC[C@H](CC(=O)N(CCO)Cc1ccccc1)C(=O)N[C@@H](COC(=O)[C@@H](CC=C)Cc1ccc(F)cc1)Cc1c[nH]c2ccccc12 | - | 91.4 | - | - | - | . | - | .
COc1ccc2cc3c(N)nn(C(=O)c4ccc(Cl)c([N+](=O)[O-])c4)c3nc2c1 | - | 83.5 | - | - | - | - | 88.5 | 56.8
COc1ccc(C2CC(=O)c3cnc(NC(=O)c4ccccc4)nc3C2)c(OC)c1 (stereo not drawn) | - | 57.6 | - | - | - | - | 41.0 | 70.7
CCN1CCN(C(c2ccc(C(F)(F)F)cc2)c2ccc3cccnc3c2O)CC1 (stereo not drawn) | - | 73.9 | - | 104.5 | 86.4 | - | 77.8 | -
CCOC(=O)c1c(NC(=O)/C=C\C(=O)O)sc(C)c1-c1ccccc1 | - | - | - | - | - | - | . | .
CCc1nnc(NC(=O)c2ccc(-c3ccc(C(C)=O)cc3)o2)s1 | - | - | - | - | - | . | . | .
Cc1ccc2c(c1)cc(C(=O)NCc1ccccc1)n2C | - | 85 | - | - | - | - | 56 | 52
O=c1cc(CN2CCN(c3ccccc3F)CC2)c2cc(O)c(-c3ccccc3)cc2o1 | - | - | - | - | - | - | . | .
CC(C)N=c1cc2n(-c3ccc(Cl)cc3)c3ccccc3nc-2cc1Nc1ccc(Cl)cc1 | - | 97.1 | - | 104.2 | 114.0 | - | 94.2 | -
N#Cc1ccc(NC(=O)Nc2ccc(Oc3ccc(NC(=O)Nc4ccc(C#N)cc4)cc3)cc2)cc1 | - | 60.0 | - | - | - | 60.6 | 74.3 | -
SMILES | UPR XBP1 act | Mdm2 MdmX PPI | UPR CHOP act | CSC inhib | Beta cell apopt | T cruzi repl | Mdm2-MdmX conf | FLuc counter
Cc1nc2ccc(C(=O)N3CCN(Cc4ccccc4)CC3)cc2[nH]1 | - | - | - | . | - | - | . | .
c1ccc2c(NCCCN3CCOCC3)c3ccccc3nc2c1 | - | 85 | - | - | 104 | . | 79 | -
CCN(CC)c1ccc(/C=N/N=C(c2ccccc2)c2ccccc2)c(O)c1 | - | - | - | - | - | - | . | .
COc1ccccc1C(=O)NC(CCSC)C(=O)Nc1ccc(C)c(S(=O)(=O)N2CCOCC2)c1 (stereo not drawn) | - | - | - | - | - | . | . | .
Cc1cccc(C(=O)N2CCC(Cc3ccccc3)CC2)c1[N+](=O)[O-] | - | - | - | - | - | - | . | .
Cc1ccc(NC(=O)c2cnccn2)cc1C | - | - | - | - | - | - | . | .
COc1cc(OC)cc(-c2nnc(SCC(=O)N3c4ccccc4Sc4ccccc43)o2)c1 | - | 54.0 | - | - | - | - | - | .
Cc1cc(C)cc(C(=O)O/N=C(\N)c2ccc(Br)cc2)c1 | - | 100 | - | - | - | - | 78 | 90
Cn1c(=O)oc2cc(S(=O)(=O)N3CCc4ccccc43)ccc21 | - | - | - | - | - | - | . | .
Cc1c(C2(O)CCCCC2)[nH]c2ccc(C(F)(F)F)cc12 | - | 66 | - | 81 | - | . | - | 62
CCc1cc2c(=O)c(-c3cnn(-c4ccccc4)c3)c(C)oc2cc1OCC(=O)Nc1ccc(F)c(F)c1 | - | 62 | - | - | - | - | 74 | 87
Nc1ccc(C(=O)OCc2nc3c(ccc4ccccc43)[nH]2)cc1 | - | - | - | - | - | - | . | .
CCN(CC)CCC(=O)N1c2ccccc2Sc2ccc(Cl)cc21 | - | 56.3 | - | - | - | - | - | 65.2
CCOC(=O)c1sc2nc(CSc3ccccc3)nc(N3CCCN(C)CC3)c2c1C | - | 74.2 | - | - | - | ? | 43.5 | 63.3
COc1ccc(CNC(=O)c2cc3c(=O)n4ccccc4nc3n(Cc3cccnc3)c2=N)cc1 | - | - | - | - | - | - | . | .
Cc1cc(N2CCN(C)CC2)nc2ccc(NC(=S)N3CCCCC3)cc12 | . | . | . | . | . | - | . | .
O=C(CS(=O)(=O)Cc1ccccc1)Nc1ccc(Cl)cn1 | - | - | - | - | - | - | . | .
COc1ccc(C2=NN(C(=O)COC(=O)c3ccc(NC(=O)CC#N)cc3)C(c3ccco3)C2)cc1 (stereo not drawn) | - | - | - | - | - | . | . | .
COc1ccc(/C=C/C(=O)OCC(=O)Nc2cc3oc4ccccc4c3cc2OC)cc1 | 163 | 82 | 115 | - | - | - | - | .
CCOc1cc2[nH]c(=S)n(CCc3ccc(OC)c(OC)c3)c(=O)c2cc1OCC | - | 83 | - | - | - | - | - | .
O=C(c1cccs1)c1c[nH]cc1-c1ccccc1 | - | - | - | - | . | - | . | .
Cn1nc(C(F)(F)F)c(/C=N/OC(=O)c2ccc(Cl)cc2)c1Cl | - | - | - | - | - | - | . | .

Screening data deposited in PubChem by several laboratories.
